As usually defined, the IC50 is the midpoint of a concentration-inhibition curve.

The source of these data is PubChem BioAssay AID588686 (Southern Research Specialized Biocontainment Screening …, 2011).

Each structure is given as a SMILES string. Active and inactive are the calls of the source.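 The calls were made as follows: active = inhibition of 30% or more at any tested concentration; inactive = the rest.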

One assay addresses M1-family alanyl aminopeptidase PfA-M1 [Plasmodium falciparum 3D7]. As to the kind of experiment: inhibition of malaria M1 alanyl aminopeptidase – biochemical, QFRET, H-Leu-NHMec substrate, dose response (AID 588686). Particulars: recombinant PfM1AAP, H-Leu-NHMec fluorogenic cleavage. A digest of the protocol:
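Assay system: recombinant PfM1AAP enzyme. Medium: Tris buffer pH 7.5 with 2 mM CoCl2. Also added: fluorogenic substrate H-Leu-NHMec at 0.1 mM final. Incubation: 90 min reaction at room temperature. Measured by: released NHMec fluorescence, excitation 370 nm, emission 460 nm. Read-out basis: % inhibition and fitted IC50. Replicates: each concentration tested in triplicate.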
For `CC(C)(C)c1ccc(-c2ccc(S(=O)(=O)N3CCC(C(=O)NCc4ccc5c(c4)OCO5)CC3)s2)cc1`, the IC50 is 49.9 µM.
Same read-out and setting: then `O=C(NCc1ccc2c(c1)OCO2)C1CCN(S(=O)(=O)c2ccc(-c3cncc4ccccc34)s2)CC1`, with 11.4 µM; and `CN(C)c1ccc(CNC(=O)C2CCN(S(=O)(=O)c3ccc(Br)s3)CC2)cc1`, with 23.8 µM.

Still in this assay, the particulars now being: recombinant PfM1AAP, H-Leu-NHMec fluorogenic cleavage; at 100 µM (top of the series).
On to `CC[C@H](C)[C@H](NC(=O)c1ccc(C(C)(C)C)cc1)C(=O)NCc1ccc(C(F)(F)F)cc1`, for which the inhibition result was “inactive”.
On to `CC(=O)Nc1cccc(-c2ccc(S(=O)(=O)N3CCC(C(=O)NCc4ccc5c(c4)OCO5)CC3)s2)c1`, for which the inhibition result is “inactive”.
On to `CC[C@H](C)[C@H](NS(=O)(=O)c1ccc(Br)s1)C(=O)O`, for which the inhibition entry was “inactive”.
On the same count and under the same terms, next, `CC[C@H](C)[C@H](NC(=O)c1ccc([N+](=O)[O-])cc1)C(=O)NCc1ccccc1`: “inactive”; `CC[C@H](C)[C@H](NS(=O)(=O)c1ccc(Br)s1)C(=O)NCc1ccc(C(F)(F)F)cc1`: “inactive”; `CC[C@H](C)[C@H](NS(=O)(=O)c1cccs1)C(=O)NCc1ccc(F)cc1`: “inactive”.
The same measure, in the same setting: next, `O=C(NCc1ccc2c(c1)OCO2)C1CCN(S(=O)(=O)c2ccc(-c3cccc(F)c3)s2)CC1`: “inactive”.
Still for that read-out and setting: next, `O=C(NCc1ccc2c(c1)OCO2)C1CCN(S(=O)(=O)c2ccc(-c3ccccc3)s2)CC1`: “inactive”; `COc1ccc(-c2ccc(S(=O)(=O)N3CCC(C(=O)NCc4ccc5c(c4)OCO5)CC3)s2)cc1`: “inactive”.
As to `CC[C@H](C)[C@H](NC(=O)c1ccc([N+](=O)[O-])cc1)C(=O)NCc1ccc(C(F)(F)F)cc1`, the inhibition entry is “inactive”.
Still for that read-out and setting: then `CC[C@H](C)[C@H](NC(=O)c1ccc([N+](=O)[O-])cc1)C(=O)NCc1ccc(F)cc1`, with “inactive”; and `CC[C@H](C)[C@H](NS(=O)(=O)c1ccc(Br)s1)C(=O)NCc1ccc(F)cc1`, with “inactive”; and `COc1cccc(-c2ccc(S(=O)(=O)N3CCC(C(=O)NCc4ccc5c(c4)OCO5)CC3)s2)c1`, with “inactive”.
